Published values gathered from unrelated publications.
Compare with care: the assays were run in different laboratories.
Target: Maternal embryonic leucine zipper kinase (MELK, Homo sapiens, UniProt Q14680)

COc1cc2ncnc(Nc3ccc(F)c(Cl)c3)c2cc1OCCCN1CCOCC1
remaining signal (cell-free assay; 0.5 µM): 77.7%

O=[N+]([O-])c1cccc2[nH]c(CNc3nc(N4CCOCC4)nc4c3ncn4-c3ccsc3)nc12
binding vs control (binding, competition with immobilised ligand; 10 µM): 47%

FC(F)(F)Oc1cccc(-c2cnc3ccc(-c4ccncc4)nn23)c1
activity vs control (enzyme activity, inhibitor, radiometric; 5 µM): 77%

C[C@@H](c1cccc(C#N)c1)n1cc(Cl)cc(C(N)=O)c1=N
remaining binding (cell-free assay, competition with immobilised ligand; 1 µM): 78%

O=C(Nc1cnn(-c2csc(C(=O)NC3COC3)c2)c1)Nc1c(F)cccc1Cl
remaining activity (enzyme activity, inhibitor; 5 µM): 61.4%

COc1cc(Nc2cnc(C#N)c(O[C@H](C)CN(C)C)n2)ncc1-c1cnn(C)c1
remaining activity (enzyme activity, inhibitor, radiometric; 10 µM): 62%

CCS(=O)(=O)c1cc2cc(C[C@@](O)(CC(C)(C)c3ccc(F)cc3C(N)=O)C(F)(F)F)[nH]c2cn1
remaining binding (cell-free assay, competition with immobilised ligand; 1 µM): 100%

CCN(CC)CCNC(=O)c1c(C)[nH]c(/C=C2\C(=O)Nc3ccc(F)cc32)c1C
inhibition (enzyme activity, inhibitor; 10 µM): 99%

Nc1ncnc2occ(-c3ccc(NC(=O)Nc4cc(C(F)(F)F)ccc4F)cc3)c12
remaining signal (cell-free assay, inhibitor; 20 µM): 8.1%

COc1ccc(COc2ccc(Cc3cnc(N)nc3N)cc2OC)cc1
remaining signal (cell-free assay; 0.5 µM): 102%

Cc1noc([C@H]2C[C@@H](c3ccc(C(F)(F)F)cc3)CN(C(=O)N3CCS(=O)(=O)C3)C2)n1
remaining binding (cell-free assay, competition with immobilised ligand; 1 µM): 100%

COc1cc(/C=C/C(=O)CC(=O)/C=C/c2ccc(O)c(OC)c2)ccc1O
activity vs control (enzyme activity, inhibitor; 1 µM): 74%

CC(C)(C)c1nc(-c2cccc(NS(=O)(=O)c3c(F)cccc3F)c2F)c(-c2ccnc(N)n2)s1
remaining activity (enzyme activity, inhibitor, radiometric; 1 µM): 27%

O=C1Nc2ccc(Cl)cc2C1=Cc1cc(Cl)c(O)c(Cl)c1
remaining signal (cell-free assay; 0.5 µM): 83.6%

Cc1cnc(NC2CCOCC2)nc1-n1cnc(C(=O)NC(CN)c2cc(F)cc(Cl)c2)c1 (centres unmarked)
remaining activity (enzyme activity, inhibitor, radiometric; 1 µM): 49%

CNC(=O)Nc1ccc2c(c1)[C@@]1(CC2)OC(=O)N(CC(=O)N(Cc2ccc(F)cc2)[C@@H](C)C(F)(F)F)C1=O
remaining binding (cell-free assay, competition with immobilised ligand; 1 µM): 100%

CNC(=O)c1cc(Oc2ccc(NC(=O)Nc3ccc(Cl)c(C(F)(F)F)c3)cc2)ccn1
inhibition (enzyme activity, inhibitor; 0.3 µM): 4%

COc1cc(-c2cc(-c3ccc(N4CCNCC4)cc3)cnc2C)cc(OC)c1OC
inhibition (enzyme activity, inhibitor; 1 µM): 8%

CC(C)(C)C(=O)c1sc(NC2CCCCC2)nc1N
remaining activity (enzyme activity, inhibitor; 10 µM): 89%

CN(C)C(=O)Cn1cc(-c2nc([C@@](C)(c3ccc(-c4cnc(N)nc4)cc3)C3CC3)no2)cn1
remaining binding (cell-free assay, competition with immobilised ligand; 1 µM): 87%

FC(F)c1nc2ccccc2n1-c1nc(N2CCOCC2)nc(N2CCOCC2)n1
remaining activity (enzyme activity, inhibitor; 10 µM): 91%

COc1cc2c(Nc3ccc(Br)cc3F)ncnc2cc1OCC1CCN(C)CC1
remaining signal (cell-free assay; 0.5 µM): 94.4%

CN1CC(Oc2cnc(C#N)cc2-c2ccn3nc(NC(=O)C4CC4)cc3c2)C1
inhibition (enzyme activity, inhibitor; 1 µM): 10%

Nc1nc(NC2CCCCC2)sc1C(=O)c1ccccc1
remaining activity (enzyme activity, inhibitor; 10 µM): 70%

O=C(Nc1cnn(-c2csc(C(=O)NC3COC3)c2)c1)Nc1ccccc1Cl
remaining activity (enzyme activity, inhibitor; 5 µM): 48.7%

COc1cc2ncnc(Nc3ccc(Oc4ccccc4)c(C)c3C)c2cc1OC
inhibition (enzyme activity, inhibitor; 1 µM): 10%

C[C@H](NC(=O)c1cnc2n1[C@](C)(Cc1ccc(C#N)cc1)C(=O)N2c1cc(Cl)c(F)c(Cl)c1)C(=O)NC1(c2ccccn2)CC1
remaining binding (cell-free assay, competition with immobilised ligand; 1 µM): 86%

CCCS(=O)(=O)Nc1ccc(F)c(C(=O)c2c[nH]c3ncc(-c4ccc(Cl)cc4)cc23)c1F
inhibition (enzyme activity, inhibitor; 1 µM): < 10%

N#Cc1ccc(Nc2ccc3[nH]c(=O)[nH]c3c2)c(Cl)c1
remaining binding (cell-free assay, competition with immobilised ligand; 1 µM): 95%

Cc1ccc(C(=O)Nc2ccc(CN3CCN(C)CC3)c(C(F)(F)F)c2)cc1C#Cc1cnc2cccnn12
remaining activity (enzyme activity, inhibitor; 23.5 nM): 61%

C[C@@]1(Cc2ccc(C#N)cc2)C(=O)N(c2cc(Cl)cc(Cl)c2)c2ncc(C(=O)NC3(c4nc(C5CCC5)no4)CC3)n21
remaining binding (cell-free assay, competition with immobilised ligand; 1 µM): 89%

Cc1ccc(Nc2nccc(N(C)c3ccc4c(C)n(C)nc4c3)n2)cc1S(N)(=O)=O
inhibition (enzyme activity, inhibitor; 0.3 µM): 7%
